Laboratory results published in ChEMBL document CHEMBL2424622, “Development of amino-pyrimidine inhibitors of c-Jun N-terminal kinase (JNK): kinase profiling guided optimization of a 1,2,3-benzotriazole lead” (Bioorg Med Chem Lett, 2013).

How the values were obtained:
[1] = biological target: Serine/threonine-protein kinase 26 (Homo sapiens) (UniProt Q9P289); test: Competitive binding affinity to MST4 (unknown origin) at 10 uM in presence of ATP relative to control
[2] = biological target: Dual specificity mitogen-activated protein kinase kinase 2 (Homo sapiens) (UniProt P36507); test: Competitive binding affinity to MEK2 (unknown origin) at 10 uM in presence of ATP relative to control
Chain of Dual specificity mitogen-activated protein kinase kinase 2 (Homo sapiens) (P36507 whole entry): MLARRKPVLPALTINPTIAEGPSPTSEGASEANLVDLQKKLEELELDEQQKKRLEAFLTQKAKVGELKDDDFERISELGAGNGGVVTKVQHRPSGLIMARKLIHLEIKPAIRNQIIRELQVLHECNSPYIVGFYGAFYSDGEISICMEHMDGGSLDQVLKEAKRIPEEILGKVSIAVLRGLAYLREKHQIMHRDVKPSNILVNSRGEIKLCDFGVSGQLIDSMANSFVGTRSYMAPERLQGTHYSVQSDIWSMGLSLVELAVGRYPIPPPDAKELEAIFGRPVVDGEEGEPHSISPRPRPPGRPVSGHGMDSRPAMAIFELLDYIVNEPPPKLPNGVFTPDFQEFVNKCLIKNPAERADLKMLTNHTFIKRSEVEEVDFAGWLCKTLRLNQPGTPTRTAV

[3] = system: Fibroblast growth factor receptor 3 (Homo sapiens), P22607 [G697C]; test: Competitive binding affinity to FGFR3 G697C mutant (unknown origin) at 10 uM in presence of ATP relative to control
Chain of Fibroblast growth factor receptor 3 (Homo sapiens), P22607 [G697C] (P22607 whole entry G697C): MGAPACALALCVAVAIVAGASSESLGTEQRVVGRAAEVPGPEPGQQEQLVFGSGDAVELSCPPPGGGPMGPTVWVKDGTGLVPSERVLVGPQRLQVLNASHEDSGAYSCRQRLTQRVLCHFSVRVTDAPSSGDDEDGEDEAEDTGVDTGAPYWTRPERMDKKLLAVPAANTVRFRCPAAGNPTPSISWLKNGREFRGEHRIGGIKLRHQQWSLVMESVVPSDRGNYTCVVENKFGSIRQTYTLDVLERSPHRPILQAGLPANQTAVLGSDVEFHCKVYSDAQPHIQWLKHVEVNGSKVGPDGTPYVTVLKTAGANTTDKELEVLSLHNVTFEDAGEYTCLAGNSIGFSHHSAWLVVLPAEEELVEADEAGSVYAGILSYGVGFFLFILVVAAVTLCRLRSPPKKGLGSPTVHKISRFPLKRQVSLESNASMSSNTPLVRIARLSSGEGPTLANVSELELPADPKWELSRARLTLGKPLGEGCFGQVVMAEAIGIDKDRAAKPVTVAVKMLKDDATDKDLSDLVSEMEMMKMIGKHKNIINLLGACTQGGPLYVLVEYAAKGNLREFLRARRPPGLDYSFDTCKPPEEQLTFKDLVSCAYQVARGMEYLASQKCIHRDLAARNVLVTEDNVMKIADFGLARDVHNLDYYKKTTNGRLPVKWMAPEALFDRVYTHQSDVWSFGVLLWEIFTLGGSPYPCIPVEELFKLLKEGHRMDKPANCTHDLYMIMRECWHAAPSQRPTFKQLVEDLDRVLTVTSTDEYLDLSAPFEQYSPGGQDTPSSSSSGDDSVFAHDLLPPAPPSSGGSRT
In short: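 In vitro ATP-site competition binding assay, part of profiling against a diverse panel of 128 kinases. Each compound was tested at a single concentration of 10 µM. Kinome selectivity was summarized as S15 selectivity scores.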

[4] = biological target: T1, Tyrosine-protein kinase JAK3 (Homo sapiens) (UniProt P52333); test: Competitive binding affinity to JAK3 kinase domain 2 (unknown origin) at 10 uM in presence of ATP relative to control
T1 sequence (whole entry): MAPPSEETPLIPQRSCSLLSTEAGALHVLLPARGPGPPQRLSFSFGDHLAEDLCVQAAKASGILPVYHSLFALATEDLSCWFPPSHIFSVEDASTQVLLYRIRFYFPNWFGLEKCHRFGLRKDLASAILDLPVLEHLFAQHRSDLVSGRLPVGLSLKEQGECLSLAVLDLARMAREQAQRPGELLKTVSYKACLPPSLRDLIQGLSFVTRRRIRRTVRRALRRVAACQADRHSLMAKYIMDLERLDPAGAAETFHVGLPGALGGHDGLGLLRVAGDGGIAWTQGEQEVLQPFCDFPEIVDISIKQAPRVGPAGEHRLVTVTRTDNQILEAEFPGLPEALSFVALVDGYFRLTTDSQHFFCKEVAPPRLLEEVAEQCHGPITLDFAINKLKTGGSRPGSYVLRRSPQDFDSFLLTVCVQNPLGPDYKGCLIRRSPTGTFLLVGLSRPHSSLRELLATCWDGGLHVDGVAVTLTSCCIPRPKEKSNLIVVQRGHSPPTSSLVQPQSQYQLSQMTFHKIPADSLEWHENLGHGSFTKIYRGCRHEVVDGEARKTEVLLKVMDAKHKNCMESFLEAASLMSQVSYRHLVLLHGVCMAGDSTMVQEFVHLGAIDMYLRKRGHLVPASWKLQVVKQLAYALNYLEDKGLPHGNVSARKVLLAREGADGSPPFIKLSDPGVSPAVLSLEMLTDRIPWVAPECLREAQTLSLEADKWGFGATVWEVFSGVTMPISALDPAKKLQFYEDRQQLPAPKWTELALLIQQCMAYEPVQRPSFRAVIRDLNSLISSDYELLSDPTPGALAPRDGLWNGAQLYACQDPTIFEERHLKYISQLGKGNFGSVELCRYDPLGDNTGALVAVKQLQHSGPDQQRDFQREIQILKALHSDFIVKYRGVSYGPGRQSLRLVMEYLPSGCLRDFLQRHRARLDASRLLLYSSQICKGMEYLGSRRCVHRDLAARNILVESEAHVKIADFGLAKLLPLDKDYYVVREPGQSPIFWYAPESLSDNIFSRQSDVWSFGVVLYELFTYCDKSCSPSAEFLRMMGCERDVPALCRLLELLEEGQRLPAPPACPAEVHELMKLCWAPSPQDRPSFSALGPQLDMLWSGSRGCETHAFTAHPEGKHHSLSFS

[5] = biological target: Wee1-like protein kinase (Homo sapiens) (UniProt P30291); test: Competitive binding affinity to WEE1 (unknown origin) at 10 uM in presence of ATP relative to control
Chain of Wee1-like protein kinase (Homo sapiens) (P30291 whole entry, looked up): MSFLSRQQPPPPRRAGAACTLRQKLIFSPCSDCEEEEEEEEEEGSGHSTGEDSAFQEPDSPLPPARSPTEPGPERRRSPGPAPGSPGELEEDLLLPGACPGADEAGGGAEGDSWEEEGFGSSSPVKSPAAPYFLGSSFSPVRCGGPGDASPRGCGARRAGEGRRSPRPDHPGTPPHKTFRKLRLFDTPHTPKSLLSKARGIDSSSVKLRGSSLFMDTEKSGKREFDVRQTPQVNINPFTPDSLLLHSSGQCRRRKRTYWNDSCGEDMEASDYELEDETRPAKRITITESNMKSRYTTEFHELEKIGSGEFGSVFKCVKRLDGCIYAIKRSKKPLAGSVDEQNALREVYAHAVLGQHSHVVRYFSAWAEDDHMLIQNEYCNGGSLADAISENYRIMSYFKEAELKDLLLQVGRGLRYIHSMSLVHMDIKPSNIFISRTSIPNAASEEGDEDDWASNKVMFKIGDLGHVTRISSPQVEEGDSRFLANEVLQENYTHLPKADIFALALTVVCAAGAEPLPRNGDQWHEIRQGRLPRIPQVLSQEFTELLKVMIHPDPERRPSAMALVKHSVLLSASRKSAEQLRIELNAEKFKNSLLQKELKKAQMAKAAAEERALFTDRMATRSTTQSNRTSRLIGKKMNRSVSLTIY

[6] = biological target: T2, Serine/threonine-protein kinase DCLK2 (Homo sapiens) (UniProt Q8N568); test: Competitive binding affinity to DCAMKL2 (unknown origin) at 10 uM in presence of ATP relative to control
T2 sequence (whole entry): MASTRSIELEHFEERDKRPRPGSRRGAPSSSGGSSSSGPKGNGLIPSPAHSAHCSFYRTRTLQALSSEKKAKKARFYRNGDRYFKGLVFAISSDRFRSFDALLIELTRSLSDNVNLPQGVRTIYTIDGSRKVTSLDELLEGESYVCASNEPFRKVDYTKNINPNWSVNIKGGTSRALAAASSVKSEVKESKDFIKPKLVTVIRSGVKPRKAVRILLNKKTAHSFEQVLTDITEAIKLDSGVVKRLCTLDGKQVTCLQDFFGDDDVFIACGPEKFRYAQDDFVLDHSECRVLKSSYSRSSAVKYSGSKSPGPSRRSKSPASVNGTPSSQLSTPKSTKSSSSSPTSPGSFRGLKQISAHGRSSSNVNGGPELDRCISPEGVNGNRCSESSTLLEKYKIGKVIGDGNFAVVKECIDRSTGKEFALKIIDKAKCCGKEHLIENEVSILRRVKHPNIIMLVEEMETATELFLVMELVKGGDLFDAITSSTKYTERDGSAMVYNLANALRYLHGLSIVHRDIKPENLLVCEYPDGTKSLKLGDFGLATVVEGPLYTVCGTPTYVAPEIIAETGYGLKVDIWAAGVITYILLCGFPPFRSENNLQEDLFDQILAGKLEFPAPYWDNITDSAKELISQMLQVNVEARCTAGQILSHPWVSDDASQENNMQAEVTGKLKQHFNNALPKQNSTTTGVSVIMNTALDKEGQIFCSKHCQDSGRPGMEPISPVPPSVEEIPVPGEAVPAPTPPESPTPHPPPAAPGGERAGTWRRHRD

[7] = biological target: Activin receptor type-2A (Homo sapiens) (UniProt P27037); test: Competitive binding affinity to ACVR2A (unknown origin) at 10 uM in presence of ATP relative to control
Chain of Activin receptor type-2A (Homo sapiens) (P27037 whole entry): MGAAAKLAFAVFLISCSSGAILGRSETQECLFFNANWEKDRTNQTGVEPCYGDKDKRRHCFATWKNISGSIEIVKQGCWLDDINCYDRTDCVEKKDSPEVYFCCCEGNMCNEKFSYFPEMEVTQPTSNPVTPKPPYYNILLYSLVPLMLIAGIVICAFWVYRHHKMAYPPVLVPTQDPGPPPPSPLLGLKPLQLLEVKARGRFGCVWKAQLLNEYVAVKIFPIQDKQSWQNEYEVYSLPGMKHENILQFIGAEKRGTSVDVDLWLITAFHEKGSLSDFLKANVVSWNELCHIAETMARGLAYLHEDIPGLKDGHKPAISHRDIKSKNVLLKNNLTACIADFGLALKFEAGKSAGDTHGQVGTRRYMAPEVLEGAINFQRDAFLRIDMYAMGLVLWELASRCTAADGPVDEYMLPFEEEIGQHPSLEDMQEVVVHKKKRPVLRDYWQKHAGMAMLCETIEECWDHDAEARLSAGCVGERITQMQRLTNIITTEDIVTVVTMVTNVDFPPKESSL

[8] = system: Proto-oncogene tyrosine-protein kinase receptor Ret (Homo sapiens), P07949 [M918T]; test: Competitive binding affinity to RET M918T mutant (unknown origin) at 10 uM in presence of ATP relative to control
Chain of Proto-oncogene tyrosine-protein kinase receptor Ret (Homo sapiens), P07949 [M918T] (P07949 whole entry M918T): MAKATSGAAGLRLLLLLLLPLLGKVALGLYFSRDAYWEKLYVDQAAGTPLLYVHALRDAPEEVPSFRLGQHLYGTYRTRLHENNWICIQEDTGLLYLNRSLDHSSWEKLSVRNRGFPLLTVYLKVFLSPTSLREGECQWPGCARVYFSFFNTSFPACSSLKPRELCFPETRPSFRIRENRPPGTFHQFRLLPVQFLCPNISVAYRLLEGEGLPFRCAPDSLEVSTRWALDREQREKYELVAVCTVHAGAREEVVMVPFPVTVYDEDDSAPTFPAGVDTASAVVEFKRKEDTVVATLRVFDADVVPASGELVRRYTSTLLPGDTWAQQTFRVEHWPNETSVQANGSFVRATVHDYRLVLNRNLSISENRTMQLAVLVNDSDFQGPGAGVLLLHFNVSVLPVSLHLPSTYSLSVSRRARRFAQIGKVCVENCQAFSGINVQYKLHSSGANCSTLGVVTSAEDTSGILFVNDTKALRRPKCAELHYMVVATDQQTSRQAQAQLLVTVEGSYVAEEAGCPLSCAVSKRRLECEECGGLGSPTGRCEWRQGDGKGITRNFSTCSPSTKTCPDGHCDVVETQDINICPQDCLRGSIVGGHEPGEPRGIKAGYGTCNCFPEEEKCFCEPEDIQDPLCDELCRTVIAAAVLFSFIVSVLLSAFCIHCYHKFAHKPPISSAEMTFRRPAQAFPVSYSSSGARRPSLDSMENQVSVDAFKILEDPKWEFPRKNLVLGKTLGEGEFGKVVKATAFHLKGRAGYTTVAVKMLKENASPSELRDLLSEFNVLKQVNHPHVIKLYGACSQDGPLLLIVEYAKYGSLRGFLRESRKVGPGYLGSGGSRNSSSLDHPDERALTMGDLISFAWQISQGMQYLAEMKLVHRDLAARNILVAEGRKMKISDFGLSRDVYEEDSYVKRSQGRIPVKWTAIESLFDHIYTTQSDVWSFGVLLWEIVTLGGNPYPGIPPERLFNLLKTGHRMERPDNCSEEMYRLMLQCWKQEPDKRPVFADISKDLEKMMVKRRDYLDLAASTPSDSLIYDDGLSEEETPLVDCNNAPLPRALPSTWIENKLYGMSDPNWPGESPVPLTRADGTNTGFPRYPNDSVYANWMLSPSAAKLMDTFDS

[9] = biological target: Cyclin-dependent kinase 14 (Homo sapiens) (UniProt O94921); test: Competitive binding affinity to PFTK1 (unknown origin) at 10 uM in presence of ATP relative to control
Chain of Cyclin-dependent kinase 14 (Homo sapiens) (O94921 whole entry): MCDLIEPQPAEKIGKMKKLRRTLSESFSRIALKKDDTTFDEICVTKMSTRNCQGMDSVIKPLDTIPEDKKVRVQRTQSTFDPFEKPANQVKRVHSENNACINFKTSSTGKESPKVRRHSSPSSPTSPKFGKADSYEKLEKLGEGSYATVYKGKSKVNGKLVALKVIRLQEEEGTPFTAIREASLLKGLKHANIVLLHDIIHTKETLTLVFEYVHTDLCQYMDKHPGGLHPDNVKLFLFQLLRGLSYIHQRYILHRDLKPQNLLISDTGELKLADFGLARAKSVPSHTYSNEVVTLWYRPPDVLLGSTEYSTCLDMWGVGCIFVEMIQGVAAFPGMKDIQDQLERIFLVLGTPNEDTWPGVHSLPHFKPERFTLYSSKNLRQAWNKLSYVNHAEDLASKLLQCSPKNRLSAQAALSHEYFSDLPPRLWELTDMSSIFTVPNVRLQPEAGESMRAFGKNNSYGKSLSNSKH

[10] = biological target: Mitogen-activated protein kinase kinase kinase 12 (DLK) (Homo sapiens) (UniProt Q12852); test: Competitive binding affinity to DLK (unknown origin) at 10 uM in presence of ATP relative to control

Chain of Serine/threonine-protein kinase 26 (Homo sapiens) (Q9P289 2-416 limits assumed): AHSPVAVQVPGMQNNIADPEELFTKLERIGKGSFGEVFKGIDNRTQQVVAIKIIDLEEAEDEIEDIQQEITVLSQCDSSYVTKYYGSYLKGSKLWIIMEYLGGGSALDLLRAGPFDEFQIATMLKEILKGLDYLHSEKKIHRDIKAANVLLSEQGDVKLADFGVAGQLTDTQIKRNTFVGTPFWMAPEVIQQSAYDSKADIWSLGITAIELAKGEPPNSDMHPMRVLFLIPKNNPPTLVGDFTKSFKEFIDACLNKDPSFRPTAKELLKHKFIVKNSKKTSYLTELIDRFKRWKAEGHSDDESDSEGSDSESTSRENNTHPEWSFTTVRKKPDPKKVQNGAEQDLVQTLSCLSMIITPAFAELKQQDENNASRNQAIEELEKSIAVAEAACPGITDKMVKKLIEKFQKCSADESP

inhibition [1]	inhibition [2]	inhibition [3]	inhibition [4]	inhibition [5]	inhibition [6]	inhibition [7]	inhibition [8]	inhibition [9]	inhibition [10]	SMILES
79%	< 50%	< 50%	< 50%	< 50%	< 50%	< 50%	< 50%	79%	< 50%	O[C@H]1CC[C@H](Nc2nccc(-n3nnc4ccccc43)n2)CC1
76%	< 50%	< 50%	< 50%	< 50%	< 50%	< 50%	< 50%	< 50%	< 50%	O[C@H]1CC[C@H](Nc2nccc(-n3ncc4ccccc43)n2)CC1
94%	–	< 50%	–	–	–	< 50%	–	–	–	O[C@H]1CC[C@H](Nc2nccc(-c3n[nH]c4ccccc34)n2)CC1
80%	< 50%	< 50%	< 50%	< 50%	< 50%	< 50%	< 50%	< 50%	< 50%	O[C@H]1CC[C@H](Nc2nccc(-n3ccc4ccccc43)n2)CC1
